Consider 37 variants from the RNAGym collection of RNA variant scans (doi:10.1126/science.aae0568).

B1: tRNA (parent)
chain: GUUCCGUUGGCGUAAUGGUAACGCGUCUCCCUCCUAAGGAGAAGACUGCGGGUUCGAGUCCCGUACGGAACG

Variants at the floor of the assay were thinned out.

In the data set the parent is B1. The data set is described as follows: yeast fitness relative to wild type (ratio to wild type); higher = fitter; tRNA-Arg(CCU), competitive growth, 37 C, YPD. In short, it runs like this: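 A pool of Saccharomyces cerevisiae strains, each with a tRNA-Arg(CCU) gene variant at the native genomic locus, was competed in YPD at 37°C for 24 hours across six parallel replicates. The variants had been chemically synthesised at a 3% per-site mutation rate over 69 sites, and gene amplicons before and after competition were read by 100-nucleotide paired-end sequencing. Darwinian fitness relative to wild type rested on changes in genotype frequencies. Genotypes required ≥ 100 starting reads, and estimates < 0.5 were set to 0.5.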
For GUUCCGUUGGCGUAAUGGUAUAGCGUCUCCCUCCUAAGGAGAAGACUGCCGGUUCGAGUCCCGUACGGAACG [A21U C22A G50C], the yeast fitness came out at 0.575.
GUUCCGUUGGCGUAAUGGUAGCGCGUCUCCCCCAUAAGGAGAAGACUGCGGGUUAGAGUCCCGUACGGCACG [A21G U32C C34A C55A A69C]: the yeast fitness was not above 0.5.
As for GUUCCGUUGGCGUAAUGGUAUCGCGUCUCACUCCUAAGGAGAAGACUGCGGGUUCGAGUCCCGUACGGAACG [A21U C30A], the figure is 0.757; as for GUUCCGUUGGCGUAAUGGUAUCGGGUCACCCUCCUAAGGAGAAGACUGCGGGUUCGAGACCCGUACGGAACG [A21U C24G U28A U59A], not above 0.5.
For GUUCCGUUGGCGUAAUGGUAGCGCGUCUCCCUCCUAAGGAGAAGAUUGCGGGUUCCAGUCCCGUACGGUACG [A21G C46U G56C A69U], the yeast fitness was not above 0.5.
Take GUUCCGUUGGCGUAAUGGUAUCGCGUCUCCCUCCUAAGGAGAGGACUGCGGGUUCGAGUCCCGUACGGAACG [A21U A43G]: the yeast fitness was 0.752.
Turning to GUUCCGUUGGCGUAAUGGUAGCGCGUCUCCCUCCGAAGGAGAAGACUGCGGGUUCGCGUCCCGUACCGAACG [A21G U35G A57C G67C], the yeast fitness was not above 0.5.
For GUUCCGUUGGCGUAAUGGUAGCGCGUCUCCCUCCUAAGGAGAAGACUGCGGGUUCGAGUCCCGUACUGAUCG [A21G G67U A70U], the yeast fitness worked out at 0.607.
As for GUUCCGUUGGCGUAAUGGUAUCGCGUCUCCCUCCUAAGGAGUACACUGCGGGUUCGAGUGCGGUACGGAACG [A21U A42U G44C C60G C62G], the figure is not above 0.5; as for GUUCCGUUGGCGUAAUGGUAGCGCGUCAUCCUCCUAAGGAGAAGACUGCGGGUUCGAAUCCCGUACGGAACG [A21G U28A C29U G58A], 0.528; as for GUUCCGUUGGCGUAAUGGUAGCGCGUCUCCCUCCUAAGGAGAAGACUGCGGGUUCUACUCCCGUACGGAACG [A21G G56U G58C], 0.661.
Regarding GUUCCGUUGGCGUAAUGGUAGCGCGUCUCCCCCCUAAGGAGAAGACUGCGGGUUCGAGGCUCGUAUGGACCG [A21G U32C U59G C61U C66U A70C], the yeast fitness was found to be 0.572.
As for GUUCCGUUGGCGUAAUGGUAUCGCGUCUACCUCCUAAGGAGAAGACUGCGGGUUCGAGUCCCGUACGGAACG [A21U C29A], the figure is 0.751.
Turning to GUUCCGUUGGCGUAAUGGUAGCGCGUCUCCCUCCUAAGGAGAAGAUUGCGGGUUCGAGUCCCGUAUGGAACG [A21G C46U C66U], the yeast fitness amounted to 0.742.
Take GUUCCGUUGGCGUAAUGGUAGCACGUUUCCCUCCUAAGGAGAAGACUGCGGGUUCGAGUCCCGUAUGGAACG [A21G G23A C27U C66U]: the yeast fitness was found to be 0.533.
Next, GUUCCGUUGGCGUAAUGGUAUCGCGUGUCCCUUAUAAGGAGAAGACUGCGCGUUCGCGUCCCGUACGGAACG [A21U C27G C33U C34A G51C A57C]: not above 0.5; GUUCCGUUGGCGUAAUGGUAUCGUGUCUCCCUCCUAUGGAGAAGACUGCGUGUUCGAGUCCCGUACGGAACG [A21U C24U A37U G51U]: not above 0.5.
Consider GUUCCGUUGGCGUAAUGGUAGCGCGUCUCCCUCCUAAGGAGAAGACUGUGGGUUCGAGGCCCGUACGGAACG [A21G C49U U59G], for which the yeast fitness was 0.619.
GUUCCGUUGGCGUAAUGGUAGCGCGUCUCCCUCCCAAGGAGAAGACUGCGGGUUCGAGUCCCGUAAGGAACG [A21G U35C C66A]: the yeast fitness is not above 0.5.
GUUCCGUUGGCGUAAUGGUAGCGCGUCUCCCUCCUAAGGAGAAGACUGCGGGUUCAAGUCCCGUACGGAACG [A21G G56A]: the yeast fitness was found to be 1.08.
With GUUCCGUUGGCGUAAUGGUAUCGCGUCUCCCUCCUAUGGUGAAGACUGCCGGUUCGAGUCCCGUACGGAACG [A21U A37U A40U G50C], the yeast fitness is not above 0.5.
With GUUCCGUUGGCGUAAUGGUAGCACGUCUCCCUCCUAAGGCGAAGACUGCGGAUUCGAGUCCCGUACGGAACG [A21G G23A A40C G52A], the yeast fitness is not above 0.5.
Regarding GUUCCGUUGGCGUAAUGGUAGCACGUCUCCCUCCUAAGGAGAAGCCUGCGGAUUCGAGUCCCGUACGGAACG [A21G G23A A45C G52A], the yeast fitness was 0.517.
On to GUUCCGUUGGCGUAAUGGUAUCGCGUCUCCCUCCUAAGGCGAAGACUGCGGGUUCGAGUCCCGUACGGAACG [A21U A40C], for which the yeast fitness is 0.727.
Consider GUUCCGUUGGCGUAAUGGUAUUGCGUCUCCCUCCUAAGGAGCUCACUGCGGGUUCGAGUCCCGUCCGGAACG [A21U C22U A42C A43U G44C A65C], for which the yeast fitness is 0.663.
As to GUUCCGUUGGCGUAAUGGUAGCGCGUCUCCCUCCUAAGGAGAAGACUGCGGGUUCGACCCCCGUACGGAACG [A21G G58C U59C], the yeast fitness came out at 0.961.
For the variant GUUCCGUUGGCGUAAUGGUAGCGCGUCUCCCUCCUAAGGAGAAGACUGCGGGUUCGAGCCCCGUUCCGACCG [A21G U59C A65U G67C A70C], the yeast fitness is not above 0.5.
For the variant GUUCCGUUGGCGUAAUGGUAUCGCGUGUCCCUUAUAAGGAGAAGACUGCGGGUUCGAGUCCCGUAUGGAACG [A21U C27G C33U C34A C66U], the yeast fitness was not above 0.5.
As for GUUCCGUUGGCGUAAUGGUAUCGCGUCUCCCUCCUAAGGAGUAGACUGCGGGUUCGAGUCCCGUAUGGAACG [A21U A42U C66U], the yeast fitness is not above 0.5.
On to GUUCCGUUGGCGUAAUGGUAUCGCGUCUCCCUCCUAAGGAGCAGACGGCGGGUUCGAGUCCCAUACGGUACG [A21U A42C U47G G63A A69U], for which the yeast fitness was not above 0.5.
Turning to GUUCCGUUGGCGUAAUGGUAGCGCGUCUCCCUCCUAAGAAGAAGACUGCGGGUCCGAGUCCCGUACGGAACG [A21G G39A U54C], the yeast fitness came out at 0.589.
Regarding GUUCCGUUGGCGUAAUGGUAUUGCGUCUCCCUCCUAAGGAGAGGACUGCGGGUUCGAGUCCCGUACGGAACG [A21U C22U A43G], the yeast fitness is not above 0.5.
With GUUCCGUUGGCGUAAUGGUAGCGCGCCUCCCUCCUAAGGAGAAGACUCCGGGUUCGAGUCCCGUACGGAACG [A21G U26C G48C], the yeast fitness turned out to be 0.615.
With GUUCCGUUGGCGUAAUGGUAGCGCGUCUCCCUCCUAAGGAGAAGACGGCGGGUUCGAGUCCCGUACGGAACG [A21G U47G], the yeast fitness came out at 0.525.
On to GUUCCGUUGGCGUAAUGGUAUCGCGUCUCCCUCCUAAGGAGAAGACUGCGGGUUCGAGUCCCGUACGGCGCG [A21U A69C A70G], for which the yeast fitness came to 0.594.
Regarding GUUCCGUUGGCGUAAUGGUAUCGCGUCUUCUUCCUAAGGAGAAGACUGCGGGUCCGAGUCCCGUACGGAGCG [A21U C29U C31U U54C A70G], the yeast fitness is not above 0.5.
On to GUUCCGUUGGCGUAAUGGUAGCGCGUCUCCCUCCUAAGGAGAAGACCGUGGGUUCGAGUCCCGUACGGAACG [A21G U47C C49U], for which the yeast fitness amounted to 0.773.
